Experimental data published in ChEMBL document CHEMBL1146597, “Synthesis, in vitro affinity, and efficacy of a bis 8-ethynyl-4H-imidazo[1,5a]- [1,4]benzodiazepine analogue, the first bivalent alpha5 subtype selective BzR/GABA(A) antagonist” (J Med Chem, 2003).

How the values were obtained:
[1] = In vitro binding affinity for human GABA-A receptor alpha-3-beta-3-gamma-2 subunits expressed in L(tk-) cell membranes
In short: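 Radioligand displacement on Ltk cell membranes expressing human α3β3γ2 receptors, with 1.8 nM [3H]Ro15-1788 as radioligand. Ki is the mean of two determinations that differed by less than 10%.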

[2] = biological target: GABA A receptor alpha-4/beta-3/gamma-2 (Homo sapiens, UniProt P18507+P28472+P48169); assay: In vitro binding affinity for human GABA-A receptor alpha-4-beta-3-gamma-2 subunits expressed in L(tk-) cell membranes
Chain of GABA A receptor alpha-4/beta-3/gamma-2 (P48169 whole entry, one chain of several): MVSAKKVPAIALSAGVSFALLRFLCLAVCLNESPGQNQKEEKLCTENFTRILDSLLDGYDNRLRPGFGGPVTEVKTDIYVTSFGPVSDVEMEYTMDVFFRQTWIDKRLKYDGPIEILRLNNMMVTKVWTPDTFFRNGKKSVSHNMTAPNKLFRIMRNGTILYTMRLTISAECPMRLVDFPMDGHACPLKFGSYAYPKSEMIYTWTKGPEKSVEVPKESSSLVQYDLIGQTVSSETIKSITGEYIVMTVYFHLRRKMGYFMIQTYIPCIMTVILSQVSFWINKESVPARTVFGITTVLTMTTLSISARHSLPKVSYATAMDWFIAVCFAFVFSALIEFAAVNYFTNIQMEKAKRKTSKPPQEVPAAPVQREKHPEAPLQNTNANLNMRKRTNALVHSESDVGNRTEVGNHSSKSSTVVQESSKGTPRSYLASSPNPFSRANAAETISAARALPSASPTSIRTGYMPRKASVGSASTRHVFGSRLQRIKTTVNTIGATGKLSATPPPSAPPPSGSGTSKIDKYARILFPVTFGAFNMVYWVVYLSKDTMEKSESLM
In short: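 Radioligand displacement on Ltk cell membranes expressing human α4β3γ2 receptors, with 8 nM [3H]Ro15-4513 as radioligand. Ki is the mean of two determinations that differed by less than 10%.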

[3] = biological target: T1, GABA-A receptor; alpha-1/beta-3/gamma-2 (Homo sapiens, UniProt P14867+P18507+P28472); assay: In vitro binding affinity for human GABA-A receptor alpha-1-beta-3-gamma-2 subunits expressed in L(tk-) cell membranes
T1 sequence (P14867 whole entry): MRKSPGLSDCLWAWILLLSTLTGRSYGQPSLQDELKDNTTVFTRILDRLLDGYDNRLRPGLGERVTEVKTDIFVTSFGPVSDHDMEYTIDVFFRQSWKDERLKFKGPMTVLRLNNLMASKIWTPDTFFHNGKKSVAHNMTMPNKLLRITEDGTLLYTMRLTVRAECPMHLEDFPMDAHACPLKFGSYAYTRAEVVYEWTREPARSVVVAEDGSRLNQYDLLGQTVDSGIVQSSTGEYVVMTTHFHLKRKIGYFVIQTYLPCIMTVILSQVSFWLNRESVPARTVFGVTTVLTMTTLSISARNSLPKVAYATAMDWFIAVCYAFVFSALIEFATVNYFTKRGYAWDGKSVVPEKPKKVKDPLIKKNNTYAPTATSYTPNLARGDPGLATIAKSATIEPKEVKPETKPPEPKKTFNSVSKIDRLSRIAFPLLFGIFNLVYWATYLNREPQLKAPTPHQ
T1 sequence (P18507 whole entry): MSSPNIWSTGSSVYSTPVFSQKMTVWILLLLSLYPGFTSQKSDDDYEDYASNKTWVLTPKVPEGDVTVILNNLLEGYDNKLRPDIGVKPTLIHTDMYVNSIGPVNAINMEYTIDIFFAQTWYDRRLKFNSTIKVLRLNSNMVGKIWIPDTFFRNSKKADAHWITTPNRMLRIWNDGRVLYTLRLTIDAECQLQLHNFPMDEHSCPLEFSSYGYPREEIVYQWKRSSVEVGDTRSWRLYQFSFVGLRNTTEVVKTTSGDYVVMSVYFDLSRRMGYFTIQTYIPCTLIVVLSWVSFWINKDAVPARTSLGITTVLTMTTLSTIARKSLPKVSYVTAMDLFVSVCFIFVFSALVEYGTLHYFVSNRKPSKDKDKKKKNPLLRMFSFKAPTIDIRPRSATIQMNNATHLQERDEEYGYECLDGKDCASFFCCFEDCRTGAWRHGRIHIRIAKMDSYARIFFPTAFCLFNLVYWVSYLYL
T1 sequence (P28472 whole entry): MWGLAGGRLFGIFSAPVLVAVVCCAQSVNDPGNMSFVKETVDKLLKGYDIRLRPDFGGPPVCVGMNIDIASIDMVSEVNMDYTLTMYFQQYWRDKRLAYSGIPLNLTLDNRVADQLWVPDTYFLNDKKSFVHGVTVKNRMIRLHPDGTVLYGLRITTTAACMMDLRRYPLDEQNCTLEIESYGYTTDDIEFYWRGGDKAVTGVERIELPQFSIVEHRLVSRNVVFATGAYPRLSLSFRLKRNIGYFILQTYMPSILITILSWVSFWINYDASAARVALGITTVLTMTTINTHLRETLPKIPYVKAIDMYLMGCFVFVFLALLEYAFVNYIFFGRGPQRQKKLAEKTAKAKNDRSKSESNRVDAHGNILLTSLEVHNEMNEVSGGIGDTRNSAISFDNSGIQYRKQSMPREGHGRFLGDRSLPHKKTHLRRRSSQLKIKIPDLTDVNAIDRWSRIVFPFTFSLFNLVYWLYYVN
In short: (§1)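 Radioligand displacement on membranes of […] cells expressing human αβ3γ2 receptors, using 1.8 nM [³H]Ro15-1788. Ki taken as the mean of two determinations that differed by less than 10%.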

[4] = biological target: GABA-A receptor; alpha-6/beta-3/gamma-2 (Homo sapiens, UniProt P18507+P28472+Q16445); assay: In vitro binding affinity for human GABA-A receptor alpha-6-beta-3-gamma-2 subunits expressed in L(tk-) cell membranes
Chain of GABA-A receptor; alpha-6/beta-3/gamma-2 (Q16445 whole entry, one chain of several): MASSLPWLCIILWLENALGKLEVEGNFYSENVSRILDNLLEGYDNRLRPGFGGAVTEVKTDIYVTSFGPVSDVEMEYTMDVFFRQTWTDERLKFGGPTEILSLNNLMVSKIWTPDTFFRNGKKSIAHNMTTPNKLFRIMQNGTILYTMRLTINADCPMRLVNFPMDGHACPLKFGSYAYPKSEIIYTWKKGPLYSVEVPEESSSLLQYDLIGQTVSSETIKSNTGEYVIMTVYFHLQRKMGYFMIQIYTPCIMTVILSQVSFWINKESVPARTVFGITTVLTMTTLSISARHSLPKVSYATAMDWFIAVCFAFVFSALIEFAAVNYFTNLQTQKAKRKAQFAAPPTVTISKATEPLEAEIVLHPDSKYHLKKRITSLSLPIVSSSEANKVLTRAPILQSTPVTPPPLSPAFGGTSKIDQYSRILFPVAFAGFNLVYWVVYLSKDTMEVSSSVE

[5] = biological target: T2, GABA-A receptor; alpha-5/beta-3/gamma-2 (Homo sapiens, UniProt P18507+P28472+P31644); assay: In vitro binding affinity for human GABA-A receptor alpha-5-beta-3-gamma-2 subunits expressed in L(tk-) cell membranes; in short: as §1
T2 sequence (P18507 whole entry): T1 sequence (P18507 whole entry)
T2 sequence (P28472 whole entry): T1 sequence (P28472 whole entry)
T2 sequence (P31644 whole entry): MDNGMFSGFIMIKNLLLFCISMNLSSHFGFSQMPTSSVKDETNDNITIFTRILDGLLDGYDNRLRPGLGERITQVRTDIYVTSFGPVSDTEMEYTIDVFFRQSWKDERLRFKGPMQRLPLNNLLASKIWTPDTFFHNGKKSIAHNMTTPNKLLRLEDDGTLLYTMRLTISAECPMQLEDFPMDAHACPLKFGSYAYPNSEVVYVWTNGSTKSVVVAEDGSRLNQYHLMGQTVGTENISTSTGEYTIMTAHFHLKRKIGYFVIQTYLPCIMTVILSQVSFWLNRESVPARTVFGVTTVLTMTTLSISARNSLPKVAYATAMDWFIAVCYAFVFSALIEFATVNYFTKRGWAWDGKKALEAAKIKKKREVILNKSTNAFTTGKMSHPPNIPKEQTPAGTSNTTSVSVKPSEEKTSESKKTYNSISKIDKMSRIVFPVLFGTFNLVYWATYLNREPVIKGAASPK

[6] = biological target: T3, GABA-A receptor; alpha-2/beta-3/gamma-2 (Homo sapiens, UniProt P18507+P28472+P47869); assay: In vitro binding affinity for human GABA-A receptor alpha-2-beta-3-gamma-2 subunits expressed in L(tk-) cell membranes; in short: as §1
T3 sequence (P18507 whole entry): T1 sequence (P18507 whole entry)
T3 sequence (P28472 whole entry): T1 sequence (P28472 whole entry)
T3 sequence (P47869 whole entry): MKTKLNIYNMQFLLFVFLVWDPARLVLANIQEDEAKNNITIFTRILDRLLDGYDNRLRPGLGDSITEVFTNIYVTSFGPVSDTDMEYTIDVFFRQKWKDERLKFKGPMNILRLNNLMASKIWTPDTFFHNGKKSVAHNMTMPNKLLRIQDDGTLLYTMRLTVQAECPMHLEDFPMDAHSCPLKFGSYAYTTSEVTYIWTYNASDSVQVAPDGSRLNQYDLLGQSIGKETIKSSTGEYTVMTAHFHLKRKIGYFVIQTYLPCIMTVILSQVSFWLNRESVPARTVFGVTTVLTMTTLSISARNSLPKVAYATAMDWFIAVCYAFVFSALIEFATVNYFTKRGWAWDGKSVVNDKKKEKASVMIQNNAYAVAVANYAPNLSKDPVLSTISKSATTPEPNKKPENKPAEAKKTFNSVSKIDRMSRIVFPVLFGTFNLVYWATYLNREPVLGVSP

Row | Compound | Ki [1] [nM] | Ki [2] [nM] | Ki [3] [nM] | Ki [4] [nM] | Ki [5] [nM] | Ki [6] [nM]
1 | CCOC(=O)c1ncn2c1[C@@H]1CCCN1C(=O)c1cc(OC)ccc1-2 | 24.5 |  |  |  |  | 
2 | C#Cc1ccc2c(c1)C(=O)N(C)Cc1c(C(=O)OCC)ncn1-2 | 25.8 | 53 |  |  |  | 
3 | C#Cc1ccc2c(c1)C(=O)N(C)Cc1c(C(=O)OCCCOC(=O)c3ncn4c3CN(C)C(=O)c3cc(C#C)ccc3-4)ncn1-2 | 858 | 1550 | > 1000 | > 2000 | 15 | > 1000
4 | CN1Cc2c(C(=O)OC(C)(C)C)ncn2-c2ccc(C#C[Si](C)(C)C)cc2C1=O | 255 | 7.8 |  |  |  | 
5 | C#Cc1ccc2c(c1)C(=O)N(C)Cc1c(C(=O)OC(C)(C)C)ncn1-2 | 18.7 |  |  |  |  | 
6 | CCOC(=O)c1ncn2c1CN(C)C(=O)c1cc(C#C[Si](C)(C)C)ccc1-2 | 198 |  |  |  |  | 
7 | CCOC(=O)c1ncn2c1CN(C)C(=O)c1cc(N=[N+]=[N-])ccc1-2 [Ro-154513] | 25 |  | 33 |  |  | 
